# This is a sample that favours compounds with a hit; in the whole collection about 6.4% have one here.
# HUVEC prolif 384 = inhibitors of human endothelial cell proliferation; HUVEC proliferation, CellTiter-Glo luminescence, 72 h; active compounds read low; viability, % at 10 µM (by protocol); 86,000 compounds, 1.1% hits;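 active means viability at or below 30%; inactive means viability above 30%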;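 further: 100% = median luminescence of DMSO-only cell control wells on each plate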
# Jurkat tox 60K = cytotoxic compounds reducing Jurkat cell viability | Jurkat E6.1 viability, ATP luminescence, 48 h | inhibition, % at 4 µM | 56,000 compounds, 1.2% hits | AID 463;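 active means inhibition above the mean inhibition of all tested compounds plus 3 SD, cut at about 28% in these data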
# Fibroblast inh = blocks proliferation of human lung fibroblasts; viability, % at 10 µM; 85,000 compounds, 1.1% hits; LL 47 human lung fibroblast viability, ATP luminescence; active compounds read low;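 active means viability at or below 50% in the single dose screen; inactive means viability above 50%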;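 further: compound exposure lasted 72 h before the ATP readout; 100% = median luminescence of untreated cell-only wells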
#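 Benchmarks: Cell-only wells, no compound | Test system: LL 47 human lung fibroblasts, passage 12 or lower | Input: 1,150 cells/well | Measured by: CellTiter-Glo luminescence measuring cellular ATP | Medium: IMEM, 15% FBS supplement | Schedule: Overnight attachment after seeding, then 72 h compound exposure at 37 °C | Doses: Compound addition at 0.1% DMSO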
# H69AR inhibit = growth inhibitors of human H69AR lung tumor cells | H69AR lung tumor viability, ATP luminescence, 72 h; active compounds read low | viability, % at 10 µM | 85,000 compounds, 6% hits | AID 598;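 active means viability at or below 40%; inactive means viability above 40%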;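 further: multidrug resistant small cell line overexpressing MRP-1 efflux transporter; 100% = mean luminescence of untreated control wells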
# Starred values were filed as active, the others as inactive; · = no result shown.
SMILES,HUVEC prolif 384,Jurkat tox 60K,Fibroblast inh,H69AR inhibit
O=S(=O)(c1ccc(Cl)c(Cl)c1)c1snnc1-c1ccccc1,3.6*,·,4.8*,-0.2*
Cc1cccc(OCC(O)Cn2c(=N)n(CCN3CCCCC3)c3ccccc32)c1 (configuration not stated),51,6,69,5.5*
C1CCN(c2nc(N3CCCCC3)nc(N3CCNCC3)n2)CC1,86,2,85,0.4*
COCCCNc1c2c3c(cccc3[nH]c1=O)C(=O)c1ccccc1-2,46,·,64,18*
COc1ccc(-n2c(N3CCN(C)CC3)nc3sc4c(c3c2=O)CCCCC4)cc1,22*,6,62,22*
CC1CCN(C(=O)COC(=O)[C@H](C)NS(=O)(=O)/C=C/c2ccccc2)CC1,96,·,93,105
COc1ccc(-c2cn[nH]c2N)cc1,98,·,94,87
O=C1CN(C(=O)c2cnccn2)c2ccccc2N1,92,-6,·,107
Oc1c(CN2CCCCC2)cc(COCc2ccccc2)c2cccnc12,·,34*,·,·
CCOC(=O)C1=C(C)NC(=O)NC1c1c(C)nn(-c2ccccc2)c1Cl (configuration not stated),89,-7,97,81
CCn1c(SCC(=O)Nc2ccc(N(C)C)cc2)nnc1-c1cccc(C)c1,·,8,·,·
CCC(C)(C)NC(=O)C(c1ccccc1)N(Cc1cccs1)C(=O)Cn1nnc2ccccc21 (configuration not stated),97,·,107,65
COc1ccc(-n2nnnc2-c2cccc(OC)c2)cc1,49,78*,58,26*
COc1cccc(C(=O)Nc2nc3c(s2)CN(C)CC3)c1,90,·,101,86
Cc1cc(C)c(C(=O)CSC2=NC(N)=C(C#N)C3(CCCCC3)C2C(N)=O)cc1C (configuration not stated),90,·,101,12*
O=C(CSc1ncn[nH]1)Nc1ccc(Cl)c(Cl)c1,104,15,97,56
COc1cccc(C(c2nnnn2Cc2ccccc2)N2CCN(C3CCCC3)CC2)c1OC (configuration not stated),87,-1,102,20*
CCc1ccc2[nH]c(=O)c(CN(CCCN3CCOCC3)C(=O)Nc3ccc(Cl)cc3)cc2c1,28*,5,77,27*
COCCn1c(C)cc(C(=O)CSc2nc3ccccc3o2)c1C,25*,13,94,91
COc1ccc(S(=O)(=O)Cc2ccccc2)cc1N,91,-6,95,37*
CCCn1nnc(NC(=O)c2sc3ccccc3c2Cl)n1,92,1,111,86
COc1ccc(OCC(O)Cn2c(=N)n(Cc3ccccc3)c3ccccc32)cc1 (configuration not stated),73,12,60,82
CCc1nnc(NC(=O)c2ccc(S(=O)(=O)N(CC)CC)cc2)s1,93,1,100,100
COc1ccccc1CNS(=O)(=O)c1c(C)[nH]c(=O)[nH]c1=O,86,·,101,101
COc1ccc(/C=C/C(=O)NC(=S)NNC(=O)c2ccco2)cc1,43,·,63,31*
SMILES,HUVEC prolif 384,Jurkat tox 60K,Fibroblast inh,H69AR inhibit
COc1ccc2[nH]c3nc(SCc4nnc(-c5ccccc5)o4)nnc3c2c1,65,3,101,9.3*
CCOc1cccc2cc(-c3nnc(-c4ccccc4)o3)c(=O)oc12,·,-4,·,·
CCN(CC(=O)NC(C)C)Cc1nc2sc3c(c2c(=O)[nH]1)CCC3,87,·,93,37*
Cc1ccccc1-n1c(C)cc(/C=N/Nc2ccc([N+](=O)[O-])cn2)c1C,79,·,56,69
CCOc1c(Br)cc(C2NS(=O)(=O)N=C3CCCCCN32)cc1OC (configuration not stated),94,1,85,34*
O=C(NCCSc1c[nH]c2ccccc12)c1ccc(Br)o1,80,38*,100,57
CCOC(=O)COc1cccc2c(=O)n(CC(=O)NCc3ccc4c(c3)OCO4)ccc12,56,51*,63,26*
CCSc1nc(N)c(C#N)c(-c2ccccc2Cl)c1C#N,100,·,99,37*
CCn1c(CNc2ccc(C)cc2)nnc1SCC(N)=O,102,·,96,104
CC(=O)c1cnc2c(-c3ccc(Cl)cc3)c(C)nn2c1C,28*,·,83,84
COc1ccccc1NCC(O)Cn1c2ccccc2c2ccccc21 (configuration not stated),61,·,86,17*
O=[N+]([O-])CC(=Nc1ccc(Cl)cc1)N/N=C\c1oc(O)c2ccccc12,78,·,96,104
CCN(CC)CCCN(C(=O)c1cccs1)c1nc(-c2ccc(OC)cc2)cs1,15*,-1,69,29*
Cc1ccc(C)c2[nH]c(=O)c(CN(CCN3CCCC3)C(=O)Nc3cccc(Cl)c3)cc12,21*,51*,28*,0.6*
CCC1(CC)C(=O)N(C)C(=O)NC1=Nc1ccc(OC)cc1,104,·,113,111
CCOC(=O)Cc1csc(NC(=O)CSc2nnnn2-c2ccc(C)cc2C)n1,94,·,105,96
CN(C)c1nc(-c2ccccn2)nnc1-c1ccccc1,11*,·,13*,53
CC(C)Cc1nc(N2CCN(C(=O)c3ccco3)CC2)c(C#N)c2c1CCC2,96,·,102,94
CCCc1nc(SCC(=O)N2CCCC2)c2ccccc2n1,82,-4,93,38*
Cc1cc2c(=O)n(Cc3ccco3)c(SCC(=O)NCc3ccco3)nc2s1,94,5,93,83
O=C(NCC(c1cccnc1)N1CCN(c2ccc(F)cc2)CC1)c1ccc(F)cc1 (configuration not stated),93,7,96,89
CCOC(=O)c1cc(C)n(Cc2ccc(OCC)c(OC)c2)c1C,94,·,85,89
Cc1nnc(NC(=O)CSc2nnc(Cc3cccn3C)n2CCc2ccccc2)s1,105,8,96,71
Cc1cc(C)c2nc(SCC(=O)Nc3ccccc3N3CCOCC3)c(C#N)cc2c1,71,·,71,41
CC1(C)Cc2c(C#N)c(N3CCN(C(=O)c4ccco4)CC3)nc(Cc3ccccc3)c2CO1,21*,·,79,55
SMILES,HUVEC prolif 384,Jurkat tox 60K,Fibroblast inh,H69AR inhibit
NC(=O)NC(Cc1ccccc1)C(=O)NCC1(N2CCCCC2)CCCCC1 (configuration not stated),94,-8,97,92
O=[N+]([O-])c1ccc(N=Nc2ccc(O)cc2O)cc1,18*,·,40*,3.2*
CN(C)c1ccc(/C=C(\C#N)C(=O)Nc2nc3c(s2)CCN(Cc2ccccc2)C3)cc1,24*,·,83,2.4*
CCOC(=O)/C(C(C)=O)=C1\OC(=O)c2ccccc21,87,1,93,100
CC1(C)C(=O)Nc2ccccc2N1C(=O)COC(=O)c1ccc(Cl)c(S(=O)(=O)NCc2ccccc2)c1,80,·,91,85
Cc1cc(NC(=O)CSc2nc(CCC3CCCC3)nc3ccccc23)no1,·,-5,·,·

# Assay outcomes (PubChem)
